What was measured:
[1] = biological target: T1, Inhibitor of nuclear factor kappa-B kinase subunit beta (Homo sapiens) (UniProt O14920); test: Binding affinity to human recombinant IKK2 assessed as half life
T1 sequence (whole entry): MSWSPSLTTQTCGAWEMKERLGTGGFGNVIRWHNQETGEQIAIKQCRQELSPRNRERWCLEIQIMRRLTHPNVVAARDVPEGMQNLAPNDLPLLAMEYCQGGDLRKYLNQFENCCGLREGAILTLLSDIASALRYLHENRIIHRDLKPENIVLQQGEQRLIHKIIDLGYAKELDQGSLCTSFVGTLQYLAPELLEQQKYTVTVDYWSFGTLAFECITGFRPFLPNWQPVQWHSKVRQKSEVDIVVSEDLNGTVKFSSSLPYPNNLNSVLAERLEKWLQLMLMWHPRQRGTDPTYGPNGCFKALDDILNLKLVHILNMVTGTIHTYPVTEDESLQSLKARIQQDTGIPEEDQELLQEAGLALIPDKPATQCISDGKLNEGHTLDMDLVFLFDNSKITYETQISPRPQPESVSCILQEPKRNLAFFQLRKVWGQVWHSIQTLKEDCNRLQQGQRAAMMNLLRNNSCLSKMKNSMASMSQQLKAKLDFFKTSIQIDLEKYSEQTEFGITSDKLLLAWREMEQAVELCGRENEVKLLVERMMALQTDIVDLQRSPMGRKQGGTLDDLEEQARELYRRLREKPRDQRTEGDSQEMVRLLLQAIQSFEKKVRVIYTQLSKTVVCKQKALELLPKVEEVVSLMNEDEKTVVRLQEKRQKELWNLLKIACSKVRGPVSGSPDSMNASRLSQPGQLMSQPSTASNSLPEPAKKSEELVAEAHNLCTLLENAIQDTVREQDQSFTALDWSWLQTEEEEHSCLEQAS

[2] = Half life in human liver microsomes
[3] = biological target: T1, Inhibitor of nuclear factor kappa-B kinase subunit beta (Homo sapiens); test: Binding affinity to human IKK2 in PBMC assessed as half life by cell-based assay
Procedure, shortened: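 Cryopreserved PBMC were thawed and plated, then exposed to compound for 1 h. Compound was removed by four spin-and-aspirate washes, and an unwashed plate served as control. Loss of inhibition after washout gave the cellular half-life.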

PBMC = test: Inhibition of LPS-stimulated TNFalpha release in human PBMC; assay type: functional, cell-based
Procedure, shortened: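 PBMC were Ficoll-isolated from heparinized blood of healthy donors and plated at 2.5 × 10⁵ cells/well in RPMI 1640 with 5% FBS and penicillin–streptomycin. Cells were preincubated with compound for 1 h, then stimulated with LPS (20 ng/ml) for 16 h. Supernatant TNFα was measured by ELISA, and IC50 is the mean of ≥3 experiments.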

[4] = biological target: T2, Inhibitor of nuclear factor kappa-B kinase subunit beta (Homo sapiens, UniProt O14920); test: Inhibition of human recombinant IKK2
T2 sequence (O14920 whole entry): T1 sequence (whole entry)

[5] = biological target: Voltage-gated inwardly rectifying potassium channel KCNH2 (Homo sapiens, UniProt Q12809); test: Displacement of dofetilide from human ERG transfected in HEK293 cells by fluorescence polarization assay
Chain of Voltage-gated inwardly rectifying potassium channel KCNH2 (Q12809 whole entry): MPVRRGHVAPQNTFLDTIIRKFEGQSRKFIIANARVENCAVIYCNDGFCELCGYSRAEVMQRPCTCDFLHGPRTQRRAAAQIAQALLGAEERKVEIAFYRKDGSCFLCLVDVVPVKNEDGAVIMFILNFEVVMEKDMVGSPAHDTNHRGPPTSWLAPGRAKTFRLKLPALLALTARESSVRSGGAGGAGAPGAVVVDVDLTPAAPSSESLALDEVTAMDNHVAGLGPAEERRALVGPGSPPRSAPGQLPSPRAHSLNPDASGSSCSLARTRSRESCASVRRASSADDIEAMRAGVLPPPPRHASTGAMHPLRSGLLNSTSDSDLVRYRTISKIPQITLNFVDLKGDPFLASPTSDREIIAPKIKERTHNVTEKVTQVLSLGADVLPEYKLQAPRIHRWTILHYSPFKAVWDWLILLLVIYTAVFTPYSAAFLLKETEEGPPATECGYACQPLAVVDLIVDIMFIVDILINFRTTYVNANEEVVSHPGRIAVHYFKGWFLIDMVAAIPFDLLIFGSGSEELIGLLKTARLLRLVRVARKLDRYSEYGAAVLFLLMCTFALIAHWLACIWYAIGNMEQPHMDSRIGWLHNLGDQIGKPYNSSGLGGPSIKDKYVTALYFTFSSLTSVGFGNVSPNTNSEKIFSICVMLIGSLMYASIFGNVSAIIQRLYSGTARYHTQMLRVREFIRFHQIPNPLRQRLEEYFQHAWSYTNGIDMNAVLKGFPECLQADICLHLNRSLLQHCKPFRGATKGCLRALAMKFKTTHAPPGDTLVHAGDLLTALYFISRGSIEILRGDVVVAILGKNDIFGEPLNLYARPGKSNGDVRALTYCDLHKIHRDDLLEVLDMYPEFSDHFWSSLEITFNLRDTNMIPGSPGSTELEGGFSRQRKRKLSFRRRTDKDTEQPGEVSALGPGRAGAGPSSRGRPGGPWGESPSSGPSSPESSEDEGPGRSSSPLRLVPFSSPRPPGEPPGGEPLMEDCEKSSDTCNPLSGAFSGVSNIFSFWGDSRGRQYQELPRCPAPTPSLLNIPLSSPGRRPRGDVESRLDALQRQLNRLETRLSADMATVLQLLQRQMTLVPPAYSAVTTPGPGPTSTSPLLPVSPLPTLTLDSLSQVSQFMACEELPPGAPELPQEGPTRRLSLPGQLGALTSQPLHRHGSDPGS
Procedure, shortened: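 Competition binding used membranes from HEK-293 cells transfected with hERG. Test compound competed with Cy3B-tagged N-desmethyl dofetilide for channel binding, with fluorescence polarization read-out. Values are given as % of effect.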

Structure (SMILES)	T1/2 [1] [h]	half-life ([2]; liver microsomes) [h]	T1/2 [3] [h]	IC50 [4] [nM]	half-life ([2]; microsomes) [h]	IC50 (PBMC) [nM]	inhibition (INH) [5] [%]
CCOC(=O)CCn1cc(CN2CCN(c3cc(C(=O)Nc4ccc5c(c4)-c4c(c(C(N)=O)nn4-c4ccc(F)cc4)CC5)c(Cl)cn3)CC2)cn1	6	0.05	> 4	4.7		14	90
N#CCCn1cc(CN2CCN(c3cc(C(=O)Nc4ccc5c(c4)-c4c(c(C(N)=O)nn4-c4ccc(F)cc4)CC5)c(Cl)cn3)CC2)cn1	5	0.1	> 4	7.6		9	98
CN(C)CCCn1cc(CN2CCN(c3cc(C(=O)Nc4ccc5c(c4)-c4c(c(C(N)=O)nn4-c4ccc(F)cc4)CC5)c(Cl)cn3)CC2)cn1	4	0.183	> 4	3.7		12	42
CN(C)C(=O)Cn1cc(CN2CCN(c3cc(C(=O)Nc4ccc5c(c4)-c4c(c(C(N)=O)nn4-c4ccc(F)cc4)CC5)c(Cl)cn3)CC2)cn1	5	0.133	< 4	2.3		13	50
NC(=O)c1nn(-c2ccc(F)cc2)c2c1CCc1ccc(NC(=O)c3cc(N4CCN(Cc5cnn(CCCO)c5)CC4)ncc3Cl)cc1-2	5		> 4	2.2	0.15	15	49

Stronger by IC50 [4], values ahead:

T1/2 [1] [h]	half-life ([2]; liver microsomes) [h]	T1/2 [3] [h]	IC50 [4] [nM]	half-life ([2]; microsomes) [h]	Structure (SMILES)	IC50 (PBMC) [nM]	inhibition (INH) [5] [%]
6	0.05	> 4	1.3		COCCNC(=O)Cn1cc(CN2CCN(c3cc(C(=O)Nc4ccc5c(c4)-c4c(c(C(N)=O)nn4-c4ccc(F)cc4)CC5)c(Cl)cn3)CC2)cn1	10	58
5	0.05	> 4	1		CCOC(=O)Cn1cc(CN2CCN(c3cc(C(=O)Nc4ccc5c(c4)-c4c(c(C(N)=O)nn4-c4ccc(F)cc4)CC5)c(Cl)cn3)CC2)cn1	6	95
5		< 4	1	2	NC(=O)c1nn(-c2ccc(F)cc2)c2c1CCc1ccc(NC(=O)c3cc(N4CCN(Cc5cnn(CC(=O)NCCO)c5)CC4)ncc3Cl)cc1-2	9	12
5	0.967	< 4	0.9		NC(=O)Cn1cc(CN2CCN(c3cc(C(=O)Nc4ccc5c(c4)-c4c(c(C(N)=O)nn4-c4ccc(F)cc4)CC5)c(Cl)cn3)CC2)cn1	7	38

Source: ChEMBL document CHEMBL1667819, “Aminopyridinecarboxamide-based inhaled IKK-2 inhibitors for asthma and COPD: Structure-activity relationship” (Bioorg Med Chem, 2011)
